Screening data from PubChem BioAssay.
Only some compounds are listed: those with a hit (about 1.8% of all), similar ones and a draw of the others.
M4 PAM = CHRM4 positive allosteric modulation; P08173; CHO-K1 hM4/Gqi5, Fluo-8 calcium fluorescence, ACh EC20; 0% = ACh EC20, 100% = maximal ACh; activation, % at 3 µM; 0.4% of 360,000 active;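 active = activation above its plate's cutoff, the mean activation of sample wells plus 3 SD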
CHRM5 agonist = CHRM5 agonism in calcium assay; P08912; CHO-K1 hM5 cells, Fluo-8 calcium fluorescence; 0% DMSO wells, 100% maximal acetylcholine response; activation, % at 3 µM; 0.19% of 360,000 active; AID 624037;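 active = activation above the run's mean over test compounds plus 3 SD, cut at about 23% in these data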;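 note: signal is peak over basal fluorescence ratio across the kinetic read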
Target sequence (P08912 whole entry, looked up): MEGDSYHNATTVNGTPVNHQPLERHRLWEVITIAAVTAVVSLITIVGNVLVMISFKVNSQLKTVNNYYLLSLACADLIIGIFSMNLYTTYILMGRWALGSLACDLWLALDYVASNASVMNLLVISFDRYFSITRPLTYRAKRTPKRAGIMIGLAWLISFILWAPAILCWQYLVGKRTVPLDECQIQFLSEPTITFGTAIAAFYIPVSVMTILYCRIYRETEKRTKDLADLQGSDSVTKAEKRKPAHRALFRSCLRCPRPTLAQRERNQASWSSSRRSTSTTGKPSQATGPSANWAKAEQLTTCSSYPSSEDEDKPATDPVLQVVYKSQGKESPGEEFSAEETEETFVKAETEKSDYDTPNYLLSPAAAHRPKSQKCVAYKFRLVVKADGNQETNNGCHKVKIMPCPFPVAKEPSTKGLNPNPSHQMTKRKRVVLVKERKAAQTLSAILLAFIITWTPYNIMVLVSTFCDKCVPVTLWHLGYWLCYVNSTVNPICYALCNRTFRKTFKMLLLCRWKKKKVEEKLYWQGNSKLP
M4 antag = CHRM4 antagonism in calcium assay; P08173; CHO-hM4 cells, ACh EC80, Fluo-8 calcium fluorescence; inhibition, % at 3 µM; 0.73% of 360,000 active; AID 624125;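 active = inhibition above its plate's cutoff, the mean inhibition of sample wells plus 3 SD, cut at about 27% in these data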;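 note: 0% = acetylcholine EC80 with DMSO and 100% = DMSO without agonist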
M4 ag = CHRM4 agonism in calcium assay; 0.14% of 360,000 active; activation, % at 3 µM; CHO-K1 hM4/Gqi5, Fluo-8 calcium fluorescence; vehicle 0%, full acetylcholine response 100%; P08173; AID 624127;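 active = activation above the run mean over all test wells plus 3 SD, cut at about 32% in these data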;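 note: peak over basal fluorescence ratio per well then scaled between controls; 0% = DMSO wells and 100% = acetylcholine at EC100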
M5 antag = antagonists of human muscarinic M5 receptor (CHRM5); P08912; CHO-hM5 cells, Fluo-8 calcium fluorescence, ACh EC80; inhibition, % at 3 µM; 0.59% of 360,000 active; AID 624040;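 active = inhibition above a per-plate cutoff, the mean of that plate's test compounds plus 3 SD, cut at about 27% in these data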;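 note: 0% = acetylcholine EC80 with DMSO and 100% = DMSO without agonist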
CHRM5 PAM = potentiates acetylcholine response at human M5 receptor; 0.3% of 360,000 active; activation, % at 3 µM; CHO-K1 hM5, Fluo-8 calcium, ACh EC20 PAM; 0% = ACh EC20, 100% = ACh EC100;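 active = activation above the run cutoff, the mean activation of all test compounds plus 3 SD, cut at about 18% in these data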
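System: CHO-K1 cell line with stable human muscarinic M5 receptor expression | Also added: EC20 acetylcholine as agonist stimulus | Compound: One concentration, 3 µM final (nominal) | Timing: Fluo-8 loading 80 min at 37 °C plus 30 min room temperature | Measured by: Fluo-8 calcium dye fluorescence, kinetic read | Read-out basis: % activation, ACh-normalized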
Numbers without * were called inactive.

SMILES | M4 PAM | CHRM5 agonist | M4 antag | M4 ag | M5 antag | CHRM5 PAM
CC(=O)OCc1c(C(F)(F)F)nn(C)c1Oc1ccccc1 | 15 | -1 | -13 | 22 | 7 | 19*
O=C1NC(=O)C(c2ccccc2)(c2ccccn2)N1 (configuration not stated) | 4 | 2 | -3 | 1 | 11 | -1
O=C(CSc1nnc(Cn2nnc3ccccc32)o1)N(Cc1ccc(F)cc1)c1ccccc1 | -20 | 1 | 21 | 10 | 37* | -15
Cc1ccccc1S(=O)(=O)N1[C@@H](c2ccc(Cl)cc2)C(C(=O)O)=CC[C@H]1c1ccc(Cl)cc1 | 12 | -1 | -4 | -2 | 0 | 5
O=C(CCNS(=O)(=O)c1ccccc1)N1CCCCCC1 | 28* | -2 | -4 | 1 | -8 | 6
CC(C)NC(=O)N(O)C1N(C(C)C)C(=O)N(Cc2ccc3c(c2)OCO3)C1(C)C (configuration not stated) | -22 | 2 | 30* | 14 | 25 | -19
O=C(COC(=O)/C=C/c1ccc(S(=O)(=O)N2CCOCC2)cc1)NCc1ccccc1 | 4 | 3 | 23 | 5 | 5 | 5
Cc1oc2c(CN3CCOCC3)c(O)ccc2c(=O)c1-c1ccc(Br)cc1 | -20 | -4 | 38* | 0 | -1 | -2
N#Cc1cccc(NC(=O)COc2ccc(-n3ccnc3)cc2)c1 | -14 | 0 | 26 | 17 | 40* | -17
O=C(O)CSc1nnc2c(n1)[nH]c1ccccc12 | 1 | -5 | 3 | 1 | 34* | -11
CCCCSc1nnc(CSc2nc3nc(C)cc(C)n3n2)o1 | 2 | -3 | -5 | 1 | 1 | -1
Cc1ccc2nc(C)cc(C(=O)NC3CCCCCC3)c2c1 | 25* | 5 | -19 | 2 | -4 | -7
CCCCCCCCCCCCN1[C@@H](CC(=O)OC)c2cc(F)ccc2S1(=O)=O | 30* | -1 | -5 | 2 | 7 | -4
CC1(C)Oc2ccc3ccc(=O)oc3c2/C(=C/NNC(N)=O)C1=O | -5 | -2 | 10 | 0 | 3 | 0
CCc1cc2c3c(c1)C(C)CC(C)(C)N3C(=O)C2=O (configuration not stated) | -1 | 26* | 8 | -2 | -9 | 0
COc1ccccc1/C=C(\NC(=O)c1cccc(C)c1)C(=O)Nc1ccccn1 | 27* | -2 | 27* | 8 | 11 | 13
CCN1/C(=C/C=C/c2sc3ccccc3[n+]2CC)Sc2ccccc21 | -9 | 3 | 16 | 11 | 18 | -12
Cc1ccccc1CNC(=O)C1CCCN(c2cnccn2)C1 (configuration not stated) | -5 | -2 | 3 | 1 | -8 | 4
c1ccc(CCC2CCCCN2Cc2nc(C3CC3)no2)cc1 (configuration not stated) | 3 | -4 | 1 | 0 | 13 | -7
C[N+]1(C)CC[C@H](OC(=O)[C@@](O)(c2ccccc2)C2CCCC2)C1 | -18 | -1 | 99* | 0 | 99* | -18
C=CCn1nc(-c2ccccc2)cc1C(=O)OCC | 19 | 5 | -13 | -2 | -5 | 21*
COC(=O)CNC(=O)CNC(=O)Nc1ccccc1 | 3 | -3 | 6 | -1 | 2 | 9
O=C(Nc1ncc(Cc2ccc(SC(F)F)cc2)s1)c1ccc(OC(F)F)cc1 | 21* | 2 | 7 | 3 | 15 | -3
CCC(NC(=S)NCc1ccc(F)cc1)c1ccc(C(C)C)cc1 (configuration not stated) | -16 | -2 | 82* | 9 | 13 | -12
COc1ccc(-c2csc(NC(=O)Cc3ccccc3F)n2)cc1OC | -21 | -2 | 45* | 8 | 26 | -14
SMILES | M4 PAM | CHRM5 agonist | M4 antag | M4 ag | M5 antag | CHRM5 PAM
O=C(Nc1ccccc1)Nc1cnccn1 | 5 | -1 | -6 | 2 | 5 | -2
CCCCNC(=O)NC1(C(F)(F)F)Oc2ccccc2O1 | 2 | -7 | -6 | 0 | -7 | 2
CC12CCC(=O)N1C(C(=O)NCCc1ccc(S(N)(=O)=O)cc1)CS2 (configuration not stated) | 8 | -2 | -5 | 1 | -4 | -3
O=C(CCSc1ccccn1)c1ccccc1 | -1 | -11 | 8 | 1 | 28* | -16
CC(=O)C[C@@H](O)CC(=O)[C@@H]1OC(=O)CC/C=C\Cc2ccccc21 | 26* | 3 | -3 | 2 | -6 | 12
Cc1c(Br)c([N+](=O)[O-])nn1CC(=O)N1CCc2ccccc21 | 6 | -7 | 5 | 0 | 8 | 4
CC(C)(C)C1CCC(=O)N(CCOc2ccccc2)CC1 (configuration not stated) | 7 | 4 | -6 | 1 | 7 | 4
CCCNC(=O)C1(C)CCCN(C(=O)c2cccc(OC(F)(F)F)c2)C1 (configuration not stated) | -6 | 1 | -2 | 0 | 1 | 1
COc1ccc(C(=O)Nc2cc(Cl)ccc2C(=O)O)cc1 | 9 | 4 | -1 | 0 | 2 | 20*
O=C(NCC1CCN(Cc2ccccc2F)CC1)C1CCCN(c2ncnc3c2nc2n3CCCCC2)C1 (configuration not stated) | -21 | -9 | 52* | -1 | -7 | -4
O=S(=O)(/N=S1/CC=CCN1S(=O)(=O)c1ccccc1)c1ccccc1 (configuration not stated) | -7 | 26* | 16 | 22 | 6 | 3
COc1ccc(CNC(=O)c2cccc3c(-c4cccc(C(N)=O)c4)coc23)cc1OC | -10 | 9 | 21 | 21 | 27* | -17
CCOC(=O)c1cccc(NC(=O)c2c(NCc3ccccc3)[nH]c(=O)[nH]c2=O)c1 | 4 | 2 | 2 | 0 | 7 | 7
COc1ccc(-c2nc(CN3CCCCC3c3nccn3C)c(C)o2)c(C)c1C (configuration not stated) | -13 | -14 | 5 | -1 | 13 | -7
COc1ccc(C(=O)C=Cc2ccc3c(c2)OCO3)cc1OC | -7 | 0 | 9 | 4 | 1 | 0
COC(=O)C[C@@H]1CC[C@@H](NS(=O)(=O)c2ccc(F)cc2)[C@@H](CO)O1 | 12 | 0 | -1 | 2 | 4 | -4
CC1=C(C(=O)N(C)C)CC(CC(=O)NCCN2CCOCC2)C(=O)N1Cc1ccc(C(C)(C)C)cc1 (configuration not stated) | 4 | 1 | -13 | 0 | -6 | 6
Cc1cccc(NC(=O)CSc2nccn2Cc2ccco2)c1C | 19* | -2 | 2 | 1 | -37 | 20*
Cc1ccc(-c2nn(-c3ccccc3)cc2C(=O)Nc2cccc(S(=O)(=O)NC3=NCCC3)c2)cc1 | -3 | 0 | 4 | 6 | 11 | -8
